Laboratory results published in PMC9771833 (International Journal for Parasitology: Drugs and Drug …, 2022).

Legend:
[1] = tested on: Plasmodium berghei NAT (atovaquone-resistant strain); test: Hematological analysis of P. berghei NAT-infected mice; type: in vivo
Method in brief: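 Same P. berghei NAT-infected ICR-1 mouse model: 10^7 infected erythrocytes given i.p., test compound or control drug once daily for 4 days from 1 dpi. Blood was taken at 3, 6, 9 and 12 dpi and run on an automated blood cell counter for WBC, RBC, haemoglobin and hematocrit.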

[2] = tested on: Plasmodium berghei NAT (atovaquone-resistant strain); test: 4-day suppression test in P. berghei NAT-infected ICR mice; type: in vivo
Method in brief: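 Female 7-week-old ICR-1 mice (6/group) infected i.p. with 10^7 P. berghei NAT-infected erythrocytes. Dosing began 1 dpi: test compound at 10, 20 or 30 mg/kg, once daily for 4 days. Controls were DHA 10, atovaquone 4 and chloroquine 10 mg/kg, given i.v. once daily for 4 days. Parasitemia was measured daily by FACS of tail blood. Weight and survival were recorded daily to 15 dpi.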

[3] = tested on: Plasmodium falciparum 3D7; type: cell-based; settings: 3D7 (CQ Sensitive); relative to SKM13
[4] = In vitro cytotoxicity in Vero cells; type: cell-based, African green monkey (Chlorocebus sp.); settings: African green monkey, Vero cells (kidney epithelial cells), CC50, Vero cell, mean ± SD
Method in brief: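 Vero cells were pre-seeded 12 h, then exposed to serially diluted test compound or control drugs for 48 h. Viability was read with CellTiter 96 AQueous One reagent at 490 nm absorbance. CC50 was calculated from the concentration–response data.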

[5] = tested on: P. f K1 (CQ Resistant); type: cell-based, Plasmodium falciparum; settings: relative to SKM13
[6] = tested on: eIF2α phosphorylation (ER stress response); test: Western blotting of phosphorylated eIF2α in trophozoite lysates; type: cell-based, Plasmodium falciparum; settings: trophozoites treated 90 min, Western blot
Method in brief: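 P. falciparum trophozoite cultures (5% hematocrit, 5% parasitemia) were plated 10–12 h, then drug-treated at 37 °C. Parasites were freed with 0.15% saponin, lysed in RIPA, run on 10% Bis-Tris SDS-PAGE and transferred to PVDF. Blots were blocked in 5% BSA and probed overnight at 4 °C with anti-phospho-eIF2α (1:1000), anti-eIF2α (1:3000) and anti-PfEF1α (5 μg/mL) as loading control. Detection used HRP secondaries and ECL.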

SMILES	WBC counts ([1]; 4 mg/kg, compared with infected untreated mice (WBC increased at 9 to 12 dpi))	body weight ([2]; 4 mg/kg)	parasitemia density ([2]; 4 mg/kg i.v.)	survival rate ([2]; 4 mg/kg i.v. once a day for four days, 15 dpi, ICR mice n = 6)	Relative SI [3]	WBC counts, HCT and Hgb ([1]; 10 mg/kg, infected mice, 3-12 dpi)	CC50 at 48 h [4]	Relative SI [5]	body weight ([2]; 10 mg/kg)	parasite density (parasitemia) ([2]; 10 mg/kg i.v., all observation period, p < 0.001)	phosphorylation of eIF2α [6]
O=C1C(O)=C([C@H]2CC[C@H](c3ccc(Cl)cc3)CC2)C(=O)c2ccccc21 [Atovaquone]	same pattern of haematological result	decreased	did not suppress parasitemia density	33%	–	–	–	–	–	–	–
CCN(CC)CCCC(C)Nc1ccnc2cc(Cl)ccc12 (centres unmarked) [Chloroquine]	–	–	–	–	20.93	did not affect	120 ± 16.4 µM	7.81	maintained normal mouse body weight	significantly reduced	did not increase phosphorylation of eIF2α
C[C@H]1[C@@H](O)O[C@@H]2O[C@@]3(C)CC[C@H]4[C@H](C)CC[C@@H]1[C@@]24OO3 [DHA, Dihydroartemisinin]	–	–	–	–	4.84	–	31.3 ± 8.94 µM	3.97	–	–	–
